Published values pooled from the literature.
Lines come from different studies, so protocols differ.
Target: Serine/threonine-protein kinase 3 (STK3, Homo sapiens, UniProt Q13188)
Sequence (Q13188 1-491, as in one of the studies): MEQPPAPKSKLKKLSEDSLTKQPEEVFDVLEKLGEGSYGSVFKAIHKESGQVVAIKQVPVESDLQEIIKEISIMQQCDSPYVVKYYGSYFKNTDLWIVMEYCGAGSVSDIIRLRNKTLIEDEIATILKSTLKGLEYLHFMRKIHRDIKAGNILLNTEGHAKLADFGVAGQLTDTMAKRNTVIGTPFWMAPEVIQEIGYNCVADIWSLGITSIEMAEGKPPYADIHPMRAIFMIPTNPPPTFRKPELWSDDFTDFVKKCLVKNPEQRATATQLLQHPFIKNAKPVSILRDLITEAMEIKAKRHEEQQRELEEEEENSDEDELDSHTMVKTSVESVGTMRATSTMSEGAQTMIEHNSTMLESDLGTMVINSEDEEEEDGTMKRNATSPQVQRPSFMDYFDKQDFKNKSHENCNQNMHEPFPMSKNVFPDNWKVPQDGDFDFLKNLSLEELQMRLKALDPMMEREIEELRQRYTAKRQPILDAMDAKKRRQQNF

Cc1cnc(NC2CCOCC2)nc1-n1cnc(C(=O)NC(CN)c2cc(F)cc(Cl)c2)c1 (stereo not shown) — remaining activity (enzyme activity, inhibitor, radiometric; 1 µM): 108%
FC(F)(F)Oc1cccc(-c2cnc3ccc(-c4ccncc4)nn23)c1 — activity vs control (enzyme activity, inhibitor, radiometric; 1 µM): 75%
N#CC1(c2ccccn2)CCN(Cc2cc(C(=O)N3CCCC3)c(=O)n3ccccc23)CC1 — remaining binding (cell-free assay, competition with immobilised ligand; 1 µM): 92%
CCN(CC)CCNC(=O)c1c(C)[nH]c(/C=C2\C(=O)Nc3ccc(F)cc32)c1C — remaining signal (cell-free assay; 0.5 µM): 24.8%
COc1cc2ncnc(Nc3ccc(Oc4ccccc4)cc3C)c2cc1OC — inhibition (enzyme activity, inhibitor; 1 µM): -4%
Cc1ccc(Nc2nccc(N(C)c3ccc4c(C)n(C)nc4c3)n2)cc1S(N)(=O)=O — inhibition (cell-free assay, inhibitor; 10 µM): 4%
C[C@H](c1cccc(C#N)c1)n1cc(Cl)cc(C(N)=O)c1=N — remaining binding (cell-free assay, competition with immobilised ligand; 1 µM): 84%
CCN1CCN(Cc2ccc(NC(=O)c3ccc(C)c(Oc4ccnc5[nH]ccc45)c3)cc2C(F)(F)F)CC1 — inhibition (target engagement in cells, inhibitor, chemoproteomics; Huh-7; 1 µM): -58.9%
FC(F)c1nc2ccccc2n1-c1nc(N2CCOCC2)nc(N2CCOCC2)n1 — remaining activity (enzyme activity, inhibitor; 10 µM): 92%
CNCc1ccc(-c2cc(-c3nc(-c4ccc(S(=O)(=O)C(C)C)cc4)cnc3N)on2)cc1 — inhibition (enzyme activity, inhibitor; 0.4 µM): 18%
CNc1cccc2cc(C(=O)Nc3ccc(C(=O)O)cc3)c(=O)[nH]c12 — inhibition (enzyme activity, inhibitor; 10 µM): 4.2%
COc1ccc2cc(OCC3(C(=O)O)CN(C(=O)c4ccc(F)cc4)C3)ccc2c1 — remaining binding (cell-free assay, competition with immobilised ligand; 1 µM): 100%
CN1CCC2(CC1)NC(=O)c1c(c3ccc(Cl)c(Cl)c3n1C)C2C#N (racemic) — ΔTm (thermal stability, DSF; 10 µM): -0.2 °C
Cc1ccc(C(=O)Nc2ccc(CN3CCN(C)CC3)c(C(F)(F)F)c2)cc1C#Cc1cnc2cccnn12 — remaining activity (enzyme activity, inhibitor; 23.5 nM): 97%
Cn1c2c(Cl)c(Cl)ccc2c2cc(N)[nH]c(=O)c21 — ΔTm (thermal stability, DSF; 10 µM): 2.2 °C
COc1cc(Cl)c(C(=O)N[C@@H](CN[C@H]2CC[C@@H](N)CC2)Cc2ccc(C#N)cc2)cc1-c1ccc(CN[C@H](C)c2ccc(C)cc2)o1 — remaining activity (enzyme activity, inhibitor; 1 µM): 97%
O=C(N[C@H]1CCCCC/C=C\C2C[C@@]2(C(=O)O)NC(=O)[C@@H]2C[C@@H](Oc3ccncc3)CN2C1=O)OC1CCCC1 (stereo partly shown) — remaining binding (binding, competition with immobilised ligand; 1 µM): 76%
O=C1Nc2ccc(Cl)cc2C1=Cc1cc(Cl)c(O)c(Cl)c1 — remaining signal (cell-free assay; 0.5 µM): 31.6%
CCN1CCC2(CC1)NC(=O)c1c(c3ccc(Cl)c(Cl)c3n1C)C2C#N (racemic) — ΔTm (thermal stability, DSF; 10 µM): -0.1 °C
